Test results taken from paper PMC11844196 (Journal of Experimental Pharmacology, 2025).

Columns and labels:
MCF7 cells = assay: Cell morphology after treatment; type: cell-based, human
MDA-MB-231 cells = assay: PrestoBlue cytotoxicity assay; type: cell-based; settings: Homo sapiens, MDA-MB-231, 24 h, read-out: IC50 Value MDA-MB-231
Outline: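 Cells plated at 10,000 cells/well and incubated 24 h at 37°C, 5% CO2. MCF 10A were grown in MEBM to 70–80% confluency. Treated for 24 h with eight concentrations (250, 125, 62.5, 31.25, 15.625, 7.8125, 3.9, 1.95 µg/mL) in three parallel experiments, with cisplatin as positive control.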

CC[C@H](CC[C@@H](C)[C@H]1CC[C@H]2[C@@H]3CC=C4C[C@@H](O)CC[C@]4(C)[C@H]3CC[C@]12C)C(C)C [β-sitosterol]
Cell morphology (apoptosis signs) (MCF7 cells): cell blebbing indicative of apoptotic process | IC50 (MDA-MB-231 cells): > 250 µg/mL
